From ChEMBL document CHEMBL2021843, “Small peptide inhibitors of acetyl-peptide hydrolase having an uncommon mechanism of inhibition and a stable bent conformation” (J Med Chem, 2012)
The source made the active and inactive calls. The rule behind the calls is not given here.

Key:
[1] = target: T1, Acylamino-acid-releasing enzyme (Sus scrofa, UniProt P19205); assay: (§1) Inhibition of pig APEH using acetyl-Ala-pNA as substrate incubated for 2 mins prior to substrate addition by spectrophotometry
T1 sequence (P19205 whole entry): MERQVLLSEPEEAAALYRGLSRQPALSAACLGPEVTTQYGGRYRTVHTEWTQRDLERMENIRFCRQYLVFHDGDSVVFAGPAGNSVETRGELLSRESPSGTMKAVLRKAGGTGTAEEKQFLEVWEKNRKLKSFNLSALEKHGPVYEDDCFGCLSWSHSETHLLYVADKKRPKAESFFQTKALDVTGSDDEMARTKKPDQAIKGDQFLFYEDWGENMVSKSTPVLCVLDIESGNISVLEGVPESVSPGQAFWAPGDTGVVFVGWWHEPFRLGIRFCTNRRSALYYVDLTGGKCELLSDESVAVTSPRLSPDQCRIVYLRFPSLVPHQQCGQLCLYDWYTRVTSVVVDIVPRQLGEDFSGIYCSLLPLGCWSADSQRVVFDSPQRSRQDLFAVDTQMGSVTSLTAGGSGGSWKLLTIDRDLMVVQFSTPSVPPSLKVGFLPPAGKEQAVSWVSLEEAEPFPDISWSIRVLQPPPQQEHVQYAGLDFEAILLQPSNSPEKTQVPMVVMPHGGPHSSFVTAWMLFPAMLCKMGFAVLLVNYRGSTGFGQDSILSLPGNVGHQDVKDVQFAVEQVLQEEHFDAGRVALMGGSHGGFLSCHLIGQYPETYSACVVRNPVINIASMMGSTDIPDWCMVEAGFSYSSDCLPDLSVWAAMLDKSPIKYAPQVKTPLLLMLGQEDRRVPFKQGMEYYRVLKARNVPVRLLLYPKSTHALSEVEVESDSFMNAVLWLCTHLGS

[2] = Inhibition of chymotrypsin incubated for 30 mins prior to substrate addition by spectrophotometry
Summary of the method: (§2)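 Panel of proteases tested up to a maximal 1000 μM inhibitor, each at its own pH: carboxypeptidase Y pH 7.0; chymotrypsin, elastase and trypsin pH 8.0; subtilisin and proteinase K pH 7.5. IC50 and maximal % inhibition were recorded.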

[3] = Inhibition of elastase incubated for 30 mins prior to substrate addition by spectrophotometry; summary of the method: as §2
[4] = Inhibition of trypsin incubated for 30 mins prior to substrate addition by spectrophotometry; summary of the method: as §2
[5] = Inhibition of carboxypeptidase Y incubated for 30 mins prior to substrate addition by spectrophotometry; summary of the method: as §2
[6] = Inhibition of subtilisin incubated for 30 mins prior to substrate addition by spectrophotometry; summary of the method: as §2
[7] = Inhibition of proteinase K incubated for 30 mins prior to substrate addition by spectrophotometry; summary of the method: as §2
[8] = Inhibition of chymotrypsin at 1 mM incubated for 30 mins prior to substrate addition by spectrophotometry; summary of the method: as §2
[9] = Inhibition of elastase at 1 mM incubated for 30 mins prior to substrate addition by spectrophotometry; summary of the method: as §2
[10] = Inhibition of trypsin at 1 mM incubated for 30 mins prior to substrate addition by spectrophotometry; summary of the method: as §2
[11] = Inhibition of carboxypeptidase Y at 1 mM incubated for 30 mins prior to substrate addition by spectrophotometry; summary of the method: as §2
[12] = Inhibition of subtilisin at 1 mM incubated for 30 mins prior to substrate addition by spectrophotometry; summary of the method: as §2
[13] = Inhibition of proteinase K at 1 mM incubated for 30 mins prior to substrate addition by spectrophotometry; summary of the method: as §2
[14] = test system: HeLa; assay: Cytotoxicity against human HeLa cells assessed as LDH production after 24 hrs by spectrophotometry; format: functional, cell-based
Summary of the method: (§3)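 LDH release into culture medium after 24 h exposure of HeLa or A375 cells to peptide (50, 100, 150 μM). Medium from untreated cultures served as control, and medium from cells exposed to 1% Triton X-100 served as the 100% release positive control. Data are means ± SD.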

[15] = target: T2, Acylamino-acid-releasing enzyme (Homo sapiens) (UniProt P13798); assay: Inhibition of APEH in human HeLa cells after 24 hrs; format: cell-based
T2 sequence (whole entry): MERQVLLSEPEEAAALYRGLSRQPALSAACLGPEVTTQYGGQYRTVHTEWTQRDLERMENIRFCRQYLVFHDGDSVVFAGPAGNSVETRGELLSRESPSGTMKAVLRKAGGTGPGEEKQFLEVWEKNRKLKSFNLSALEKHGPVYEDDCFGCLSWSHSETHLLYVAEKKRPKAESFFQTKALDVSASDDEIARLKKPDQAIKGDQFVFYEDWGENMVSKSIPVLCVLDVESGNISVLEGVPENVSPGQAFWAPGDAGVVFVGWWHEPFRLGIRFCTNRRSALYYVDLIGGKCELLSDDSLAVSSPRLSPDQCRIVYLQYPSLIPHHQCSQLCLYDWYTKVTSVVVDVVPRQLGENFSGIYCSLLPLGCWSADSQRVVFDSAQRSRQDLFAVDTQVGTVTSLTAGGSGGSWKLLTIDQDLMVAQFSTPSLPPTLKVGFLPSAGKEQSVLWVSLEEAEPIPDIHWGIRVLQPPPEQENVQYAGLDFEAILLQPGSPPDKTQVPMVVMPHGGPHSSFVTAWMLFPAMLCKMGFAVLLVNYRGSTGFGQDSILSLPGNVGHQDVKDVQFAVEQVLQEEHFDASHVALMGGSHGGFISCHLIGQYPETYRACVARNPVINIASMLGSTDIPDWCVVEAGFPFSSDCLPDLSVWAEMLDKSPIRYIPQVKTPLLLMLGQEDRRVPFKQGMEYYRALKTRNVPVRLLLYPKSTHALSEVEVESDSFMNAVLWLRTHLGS
Summary of the method: (§4)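 Melanoma A375 and cervical HeLa cells were exposed for 24 h to peptide at 50, 100 or 150 μM. Data are means ± SD.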

[16] = target: T2, Acylamino-acid-releasing enzyme (Homo sapiens); assay: Inhibition of APEH in human A375 cells after 24 hrs; format: cell-based; conditions: A-375; summary of the method: as §4
[17] = target: T2, Acylamino-acid-releasing enzyme (Homo sapiens); assay: Inhibition of APEH in human HeLa cells at 150 uM after 24 hrs; format: cell-based; summary of the method: as §4
[18] = target: T2, Acylamino-acid-releasing enzyme (Homo sapiens); assay: Inhibition of APEH in human A375 cells at 150 uM after 24 hrs; format: cell-based; conditions: A-375; summary of the method: as §4
[19] = test system: HeLa; assay: Proapoptotic activity in human HeLa cells assessed as caspase 3-mediated hydrolysis of Ac-DEVD-AMC at 100 uM after 24 hrs by fluorimetry; format: functional, cell-based
Summary of the method: (§5)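 Caspase 3 activity was measured fluorimetrically with a kit after 24 h exposure of HeLa or A375 cells to compound. It was expressed as fold increase over untreated culture. Data come from triplicate analyses in three experiments, given as means ± SD.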

[20] = test system: HeLa; assay: Proapoptotic activity in human HeLa cells assessed as caspase 3-mediated hydrolysis of Ac-DEVD-AMC at 150 uM after 24 hrs by fluorimetry; format: functional, cell-based; summary of the method: as §5
[21] = test system: A-375; assay: Proapoptotic activity in human A375 cells assessed as caspase 3-mediated hydrolysis of Ac-DEVD-AMC at 100 uM after 24 hrs by fluorimetry; format: functional, cell-based; summary of the method: as §5
[22] = test system: HeLa; assay: Cytotoxicity against human HeLa cells assessed as LDH production at 50 to 150 uM after 24 hrs by spectrophotometry; format: functional, cell-based; summary of the method: as §3
[23] = test system: A-375; assay: Cytotoxicity against human A375 cells assessed as LDH production at 50 to 150 uM after 24 hrs by spectrophotometry; format: functional, cell-based; summary of the method: as §3
[24] = test system: A-375; assay: Proapoptotic activity in human A375 cells assessed as caspase 3-mediated hydrolysis of Ac-DEVD-AMC at 150 uM after 24 hrs by fluorimetry; format: functional, cell-based; summary of the method: as §5
[25] = target: T3, Acylamino-acid-releasing enzyme (Sus scrofa) (UniProt P19205); conditions: 150 uM
T3 sequence (whole entry): T1 sequence (P19205 whole entry)

[26] = target: T3, Acylamino-acid-releasing enzyme (Sus scrofa); conditions: 1 mM
[27] = target: T3, Acylamino-acid-releasing enzyme (Sus scrofa); conditions: 50 to 100 uM
[28] = target: T3, Acylamino-acid-releasing enzyme (Sus scrofa); conditions: 50 uM
[29] = test system: HeLa; assay: Proapoptotic activity in human HeLa cells assessed as caspase 3-mediated hydrolysis of Ac-DEVD-AMC at 30 uM after 24 hrs by fluorimetry relative to untreated control; format: functional; summary of the method: as §5
[30] = test system: HeLa; assay: Proapoptotic activity in human HeLa cells assessed as caspase 3-mediated hydrolysis of Ac-DEVD-AMC at 50 uM after 24 hrs by fluorimetry relative to untreated control; format: functional; summary of the method: as §5
[31] = test system: HeLa; assay: Cytotoxicity against human HeLa cells assessed as LDH production at 100 uM after 24 hrs by spectrophotometry; format: functional; summary of the method: as §3
[32] = target: T3, Acylamino-acid-releasing enzyme (Sus scrofa); assay: as §1

## CSCC[C@@H](NC(=O)[C@@H](CC(C)C)NC(=O)C(F)(F)F)C(=O)N1CCC[C@@H]1C(=O)N[C@H](Cc1cnc[nH]1)C(N)=O
[1]
  IC50: 98 µM
  Ki: 24 µM
[2]
  IC50: > 1000 µM
[3]
  IC50: > 1000 µM
[4]
  IC50: > 1000 µM
[5]
  IC50: 210 µM
[6]
  IC50: > 1000 µM
[7]
  IC50: > 1000 µM
[8]
  Imax: < 1%
[9]
  Imax: < 1%
[10]
  Imax: < 1%
[11]
  Imax: 30%
[12]
  Imax: < 1%
[13]
  Imax: < 1%
[14]
  Activity: inactive
[15]
  inhibition: Dose-dependent effect
[16]
  inhibition: Dose-dependent effect
[17]
  Imax: 80%
[18]
  Imax: 50%
[19]
  Activity: Active
[20]
  Activity: Active
[21]
  Activity: Active
[22]
  Activity: inactive
[23]
  Activity: inactive
[24]
  Activity: Active
[25]
  Imax: 72%
[26]
  Imax: 72%
[27]
  inhibition: Active
[28]
  inhibition: > 25%

## CC[C@@H](C)[C@@H](O)[C@H](C)C(=O)[C@H](C)/C=C(\C)C[C@H](C)[C@@H]1OC(=O)[C@H]1CC [EBELACTONE B]
[29]
  fold change (FC): 5
[30]
  fold change (FC): 5
[31]
  Activity: 28%
[14]
  Activity: Dose-dependent effect

## CSCC[C@@H](NC(=O)[C@H](N)CC(C)C)C(=O)N1CCC[C@@H]1C(=O)N[C@H](Cc1cnc[nH]1)C(N)=O
[32]
  inhibition: inactive

## CSCC[C@@H](NC(=O)[C@@H](CC(C)C)NC(=O)C(F)(F)F)C(=O)N1CCC[C@@H]1C(=O)N[C@H](CC(=O)O)C(N)=O
[14]
  Activity: inactive

## CSCC[C@@H](NC(=O)[C@@H](CC(C)C)NC(C)=O)C(=O)N1CCC[C@@H]1C(=O)N[C@H](Cc1cnc[nH]1)C(N)=O
[32]
  inhibition: inactive
